Reference: ChEMBL document CHEMBL1148268, “Macrocyclic piperazinones as potent dual inhibitors of farnesyltransferase and geranylgeranyltransferase-I” (Bioorg Med Chem Lett, 2004)
pEC50, pIC50: −log10 of the molar value. Converted amounts (≈) assume the structure as drawn.

Legend:
PSN1 [1] = assay: Effective dose required for half-maximal inhibition of prenylation in PSN-1 cells (Ki-Ras); format: functional, cell-based; details: Homo sapiens
Summary of the method: (§1)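 PSN-1 cells are treated with compound. Prenylation of HDJ2, Rap1a and Ki-Ras is scored by scanning immunoblots of whole-cell extracts, and EC50 is the dose giving half-maximal inhibition of prenylation. The ratio is Ki-Ras EC50 over HDJ2 EC50. In one arm a selective GGTI is added at 1 μM.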

PSN1 [2] = assay: Effective dose required for half-maximal inhibition of geranylgeranylated protein (Rap1a) in PSN-1 cells; format: functional, cell-based; details: Homo sapiens; summary of the method: as §1
[3] = biological target: T1, Geranylgeranyl transferase type I (Homo sapiens, UniProt P49354+P53609); assay: Inhibition of human Geranylgeranyl transferase type I incorporation of [3H]GGPP into biotinylated peptide corresponding to the C-terminus of human Ki-Ras.; format: protein-complex assay
Summary of the method: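 Human GGPTase-I with [3H]GGPP and a biotinylated peptide matching the human Ki-Ras C-terminus. Enzyme and inhibitor are preincubated for 30 min with 5 mM ATP. The IC50 is the concentration that halves incorporation. A parallel run omits the preincubation.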

PSN1 [4] = assay: Ratio of effective concentration required for protein processing of Ki-Ras to that of HDJ2 in PSN-1 cells; format: functional, Homo sapiens; summary of the method: as §1
[5] = biological target: T1, Geranylgeranyl transferase type I; assay: Minimum inhibitory concentration required to inhibit Rap1a processing in PSN-1 cells.; format: functional, cell-based
PSN1 [6] = assay: Effective dose required for half-maximal inhibition of farnesylated protein (HDJ2) in PSN-1 cells; format: functional, cell-based; details: Homo sapiens; summary of the method: as §1
[7] = biological target: T2, Protein farnesyltransferase (Homo sapiens, UniProt P49354+P49356); assay: Inhibition of human Farnesyltransferase -catalyzed incorporation of [3H]FPP into recombinant Ras-CVIM.; format: protein-complex assay
Summary of the method: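 Human FPTase with [3H]FPP and recombinant Ras-CVIM as the protein substrate. The IC50 is the concentration that halves [3H]farnesyl incorporation into Ras-CVIM.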

[8] = biological target: T2, Protein farnesyltransferase; assay: Displacement of radiolabeled FTI from Farnesyltransferase in cultured Ha-ras transformed RAT1 cells.; format: cell-based
Homo sapiens = species: Homo sapiens; assay: Slope between log (IC50) versus log [GGPP] in GGTase-I; format: functional
Summary of the method: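 GGPP competition in the human GGPTase-I [3H]GGPP/biotinylated Ki-Ras peptide assay. IC50s are measured at various GGPP concentrations with 5 mM ATP.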

Structure (SMILES) | pEC50 (PSN1 [1]) | pEC50 (PSN1 [2]) | pIC50 [3] | Ratio (PSN1 [4]) | MIC [5] | pEC50 (PSN1 [6]) | pIC50 [7] | pIC50 [8] | Slope (Homo sapiens)
CC1(C)OCC(Cc2ccc3cc2CN2CCN(CC2=O)Cc2cncn2Cc2ccc(C#N)c(c2)O3)O1 (stereo not drawn) | 5.82 | 6.16 | 7.34 | 150 | < 0.3 µM | 8.00 | 9.30 | 9.07 | 0.25
C#Cc1ccc2cc1CN1CCN(CC1=O)Cc1cncn1Cc1ccc(C#N)c(c1)O2 | – | – | 6.67 | – | 3 µM (≈ 1.27 µg/mL) | – | 9.30 | 8.85 | –
N#Cc1ccc2cc1Oc1ccc(C(=O)NC3C4CC5CC(C4)CC3C5)c(c1)CN1CCN(CC1=O)Cc1cncn1C2 (stereo not drawn) | – | – | 7.37 | – | 0.1 µM (≈ 0.0577 µg/mL) | – | 7.70 | 7.52 | 0.28
N#Cc1ccc2cc1Oc1ccc(F)c(c1)CN1CCN(CC1=O)Cc1cncn1C2 | – | – | 5.56 | – | – | – | > 9.00 | 9.00 | –
N#Cc1ccc2cc1Oc1ccc(CC(O)CO)c(c1)CN1CCN(CC1=O)Cc1cncn1C2 (stereo not drawn) | – | – | 5.98 | – | – | – | 8.17 | 7.40 | –
CCCc1ccc2cc1CN1CCN(CC1=O)Cc1cncn1Cc1ccc(C#N)c(c1)O2 | – | – | 7.01 | – | 1 µM (≈ 0.442 µg/mL) | – | 9.51 | 9.36 | -0.12
N#Cc1ccc(Cn2cncc2CN2CCN(c3cccc(Cl)c3)C(=O)C2)cc1 [L-778123 FREE BASE] | 5.20 | 5.17 | – | – | – | 7.04 | – | – | 1.42
N#Cc1ccc2cc1Oc1ccc3cccc(c3c1)N1CCN(CC1=O)Cc1cncn1C2 | < 5.00 | < 5.00 | 6.52 | >5000 | 10 µM (≈ 4.35 µg/mL) | 8.70 | – | 9.54 | -0.44
CC(C)(C)C#Cc1ccc2cc1CN1CCN(CC1=O)Cc1cncn1Cc1ccc(C#N)c(c1)O2 | – | – | 7.26 | – | 1 µM (≈ 0.48 µg/mL) | – | 7.42 | 8.00 | 0.32
CC(C)(C)CCc1ccc2cc1CN1CCN(CC1=O)Cc1cncn1Cc1ccc(C#N)c(c1)O2 | – | – | 8.68 | – | 0.1 µM (≈ 0.0484 µg/mL) | – | 7.72 | 7.55 | 0.48
N#Cc1ccc2cc1Oc1ccc(C#CC3CCCCC3)c(c1)CN1CCN(CC1=O)Cc1cncn1C2 | – | – | 8.62 | – | 0.3 µM (≈ 0.152 µg/mL) | – | 6.44 | 6.77 | 0.68
N#Cc1ccc2cc1Oc1ccc(CC3CC3)c(c1)CN1CCN(CC1=O)Cc1cncn1C2 | – | – | 6.62 | – | 10 µM (≈ 4.54 µg/mL) | – | 9.18 | 8.66 | –
N#Cc1ccc2cc1Oc1ccc(Cl)c(c1)CN1CCN(CC1=O)Cc1cncn1C2 | – | – | 6.35 | – | – | – | > 9.00 | 9.52 | –
N#Cc1ccc2cc1Oc1cccc(c1)CN1CCN(CC1=O)Cc1cncn1C2 | – | – | 5.42 | – | 30 µM (≈ 12 µg/mL) | – | 8.66 | 8.48 | 0.08
C=CCc1ccc2cc1CN1CCN(CC1=O)Cc1cncn1Cc1ccc(C#N)c(c1)O2 | – | – | 6.97 | – | 1 µM (≈ 0.44 µg/mL) | – | 10.00 | 9.23 | –
Cc1ccc2cc1CN1CCN(CC1=O)Cc1cncn1Cc1ccc(C#N)c(c1)O2 | – | – | 6.30 | – | – | – | – | 9.48 | –
CCc1ccc2cc1CN1CCN(CC1=O)Cc1cncn1Cc1ccc(C#N)c(c1)O2 | – | – | 6.91 | – | 1 µM (≈ 0.428 µg/mL) | – | 9.18 | 8.92 | -0.16
N#Cc1ccc2cc1Oc1ccc(Br)c(c1)CN1CCN(CC1=O)Cc1cncn1C2 | – | – | 7.00 | – | 10 µM (≈ 4.78 µg/mL) | – | 9.35 | 8.96 | –
N#Cc1ccc2cc1Oc1ccc(C#Cc3ccccc3)c(c1)CN1CCN(CC1=O)Cc1cncn1C2 | – | – | 6.27 | – | – | – | 6.19 | – | –
COC(=O)c1ccc2cc1CN1CCN(CC1=O)Cc1cncn1Cc1ccc(C#N)c(c1)O2 | – | – | 6.38 | – | 3 µM (≈ 1.37 µg/mL) | – | 7.62 | 7.70 | –
N#Cc1ccc2cc1Oc1ccc(CCC3CCCCC3)c(c1)CN1CCN(CC1=O)Cc1cncn1C2 | 5.97 | 6.85 | 8.77 | 89 | 0.03 µM (≈ 0.0153 µg/mL) | 7.92 | 8.80 | 8.24 | -0.25
